What was measured:
[1] = molecular target: T1, L-selectin (Homo sapiens, UniProt P14151); experiment: Inhibitory activity against human chimeric L-selectin-Ig
T1 sequence (P14151 whole entry): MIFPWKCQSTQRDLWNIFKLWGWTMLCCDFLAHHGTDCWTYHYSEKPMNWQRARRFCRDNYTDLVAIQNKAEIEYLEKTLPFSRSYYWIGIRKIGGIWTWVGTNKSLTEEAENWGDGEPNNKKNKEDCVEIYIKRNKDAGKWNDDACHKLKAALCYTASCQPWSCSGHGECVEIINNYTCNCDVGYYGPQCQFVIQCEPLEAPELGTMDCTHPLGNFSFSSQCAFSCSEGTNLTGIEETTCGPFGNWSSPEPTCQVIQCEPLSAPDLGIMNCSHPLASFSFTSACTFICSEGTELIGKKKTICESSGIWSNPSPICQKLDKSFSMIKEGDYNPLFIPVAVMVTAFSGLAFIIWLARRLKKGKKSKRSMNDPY
Outline: (§1)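 Competition against binding of the sLeX pentasaccharide ceramide ligand to purified selectin-Ig. The fusions carry the lectin, EGF and two complement regulatory repeats on the human IgG1 hinge/Fc and were expressed in COS7 (transient) or CHO (stable) cells. The P-selectin cDNA came from HUVEC mRNA and the L-selectin cDNA from Jurkat mRNA, both by RT-PCR.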

[2] = molecular target: T2, P-selectin (Homo sapiens, UniProt P16109); experiment: Inhibitory activity against human chimeric Selectin P-Ig; outline: as §1
T2 sequence (P16109 whole entry): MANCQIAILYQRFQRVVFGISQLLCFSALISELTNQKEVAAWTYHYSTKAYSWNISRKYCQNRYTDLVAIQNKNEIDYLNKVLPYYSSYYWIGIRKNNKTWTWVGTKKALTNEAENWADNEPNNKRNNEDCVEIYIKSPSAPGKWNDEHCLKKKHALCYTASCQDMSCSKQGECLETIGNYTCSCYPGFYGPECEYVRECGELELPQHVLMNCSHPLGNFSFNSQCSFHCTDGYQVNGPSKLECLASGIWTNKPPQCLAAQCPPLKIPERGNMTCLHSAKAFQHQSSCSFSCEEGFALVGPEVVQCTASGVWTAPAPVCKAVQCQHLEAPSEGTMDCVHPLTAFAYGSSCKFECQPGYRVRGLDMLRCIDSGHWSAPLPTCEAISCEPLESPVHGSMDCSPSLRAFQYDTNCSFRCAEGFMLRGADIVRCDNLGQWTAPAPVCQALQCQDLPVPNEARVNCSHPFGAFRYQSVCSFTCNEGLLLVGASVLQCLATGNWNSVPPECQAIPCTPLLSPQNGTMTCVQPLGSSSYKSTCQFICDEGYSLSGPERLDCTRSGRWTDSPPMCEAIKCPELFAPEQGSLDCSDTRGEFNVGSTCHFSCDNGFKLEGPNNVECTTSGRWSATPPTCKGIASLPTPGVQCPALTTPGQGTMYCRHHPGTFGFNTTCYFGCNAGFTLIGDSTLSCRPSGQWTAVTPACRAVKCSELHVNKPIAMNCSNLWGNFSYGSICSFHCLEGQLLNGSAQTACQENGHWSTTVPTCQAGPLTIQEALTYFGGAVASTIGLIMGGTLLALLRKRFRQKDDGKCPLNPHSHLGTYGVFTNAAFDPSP

[3] = molecular target: T3, E-selectin (Homo sapiens, UniProt P16581); experiment: Inhibitory activity against human chimeric E-selectin-Ig
T3 sequence (P16581 whole entry): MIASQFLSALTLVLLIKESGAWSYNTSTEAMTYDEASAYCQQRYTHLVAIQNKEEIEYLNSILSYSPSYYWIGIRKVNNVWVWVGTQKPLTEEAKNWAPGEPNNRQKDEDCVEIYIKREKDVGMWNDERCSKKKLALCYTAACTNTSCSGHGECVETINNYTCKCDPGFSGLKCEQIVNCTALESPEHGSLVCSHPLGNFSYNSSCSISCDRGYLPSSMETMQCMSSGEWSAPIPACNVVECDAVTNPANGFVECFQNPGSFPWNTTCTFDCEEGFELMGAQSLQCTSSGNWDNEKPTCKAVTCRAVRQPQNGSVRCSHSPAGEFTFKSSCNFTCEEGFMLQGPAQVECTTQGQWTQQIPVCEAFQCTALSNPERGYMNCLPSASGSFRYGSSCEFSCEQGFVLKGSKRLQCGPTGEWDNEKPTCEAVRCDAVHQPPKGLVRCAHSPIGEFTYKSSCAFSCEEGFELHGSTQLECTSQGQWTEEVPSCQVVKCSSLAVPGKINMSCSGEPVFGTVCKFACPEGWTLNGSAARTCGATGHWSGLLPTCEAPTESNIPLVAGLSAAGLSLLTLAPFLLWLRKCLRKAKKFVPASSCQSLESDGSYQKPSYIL
Outline: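 Competitive ELISA. sLeX-pentaceramide was adsorbed at 100 pmol per well and blocked with 5% BSA-PBS. E-selectin-Ig fusion (lectin, EGF and two complement regulatory repeats on human IgG1 hinge/CH2/CH3; cDNA from HUVEC mRNA) was precomplexed 30 min with biotin-anti-human IgG(Fc)/streptavidin-alkaline phosphatase. Compound at 100, 25, 6.25 or 1.56 µM final was preincubated with the complex 30 min, then 37 °C for 45 min. pNPP read at 405 nm; duplicates.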

| SMILES | IC50 [1] [µM] | IC50 [2] [µM] | IC50 [3] [µM] |
| --- | --- | --- | --- |
| C[C@@H]1O[C@@H](O[C@@H]2CCO[C@H](CO)[C@H]2O[C@@H]2O[C@H](CO)[C@H](O)[C@H](OS(=O)(=O)O)[C@H]2O)[C@@H](O)[C@H](O)[C@@H]1O | > 1000 | 560 | > 1000 |
| CC(=O)N[C@H]1CO[C@H](CO)[C@@H](O[C@@H]2O[C@H](CO)[C@H](O)[C@H](OS(=O)(=O)O)[C@H]2O)[C@@H]1O[C@@H]1O[C@@H](C)[C@@H](O)[C@@H](O)[C@@H]1O | > 1000 | > 1000 | > 1000 |
| CC(=O)N[C@H]1[C@H]([C@H](O)[C@H](O)CO)O[C@@](O[C@H]2[C@@H](O)[C@@H](CO)O[C@@H](O[C@@H]([C@H](O[C@@H]3O[C@@H](C)[C@@H](O)[C@@H](O)[C@@H]3O)[C@H](C=O)NC(C)=O)[C@H](O)CO)[C@@H]2O)(C(=O)O)C[C@@H]1O [SIALYL LEWIS X] | > 1000 | > 1000 | 600 |
| CC(=O)N[C@H]1[C@H]([C@H](O)[C@H](O)CO)O[C@@](O[C@@H]2[C@H](O)[C@@H](O)[C@H](O[C@H]3[C@H](O[C@@H]4O[C@@H](C)[C@@H](O)[C@@H](O)[C@@H]4O)[C@@H](O)CO[C@@H]3CO)O[C@@H]2O)(C(=O)O)C[C@@H]1O | 220 | > 1000 | 240 |
| C[C@@H]1O[C@@H](O[C@H]2[C@H](O[C@@H]3O[C@H](CO)[C@H](O)[C@H](OS(=O)(=O)O)[C@H]3O)[C@@H](CO)OC[C@@H]2O)[C@@H](O)[C@H](O)[C@@H]1O | > 1000 | 670 | > 1000 |
| C[C@@H]1O[C@@H](O[C@@H]2CCO[C@H](CO)[C@H]2O[C@@H]2O[C@H](CO)[C@H](O)[C@H](OP(=O)(O)O)[C@H]2O)[C@@H](O)[C@H](O)[C@@H]1O | 420 | > 1000 | > 1000 |
